The nature of data set [1]: folding enthalpy; higher = less favourable; fluorescence melt of hairpins on a sequencing array, two-state fit. Conditions: sodium 0.088 M. The method, boiled down: (§1)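 To match UV melts, fitted temperatures were raised by 9.35 °C. These fits were bootstrapped two-state models that gave melting temperature and folding enthalpy, combined by inverse variance over four replicates. The input was normalised Cy3 fluorescence of library hairpins with annealed Cy3 and quencher oligos on a sequenced MiSeq flow cell, imaged in 50 mM Na-HEPES pH 8.0, 25 mM NaCl in 2.5 °C steps up to 60 °C.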

Data set [2] is described as follows: melting temperature; fluorescence melt of hairpins on a sequencing array, two-state fit, raised by 9.35 °C to match UV melts. Conditions: sodium 0.088 M. The method, boiled down:
as §1

For the sequence GCGTCGCCGAAAGGCCGC (((..(((....)))))), in data set [1], the folding enthalpy is -19.3 kcal/mol. The Tm in data set [2] was 57.1 °C.
On to GCGTCGCGAAAGCCATGC ((.(.((....)).).)), for which the folding enthalpy in data set [1] is -16.2 kcal/mol. Besides, the Tm in data set [2] is 41.5 °C.
On the same counts, the results for GCGTCGCGAAAGCGCAGC ((..(((....)))..)) are -19.9 kcal/mol and 57.5 °C.
On the same counts, the results for GCGTCGCGAAAGCGCTGC ((..(((....)))..)) are -16.3 kcal/mol and 50.2 °C.
The matching figures for GCGTCGCGAAAGCGGGGC ((..(((....)))..)): -29 kcal/mol and 67.4 °C.
Turning to GCGTCGCGAAAGCTCCGC (((..((....))..))), the folding enthalpy in data set [1] is -21.1 kcal/mol. Further, in data set [2], the Tm amounted to 46.8 °C.
For GCGTCGCGAAAGCTTCGC (((..((....))..))), the folding enthalpy in data set [1] was -19.7 kcal/mol. Further, the Tm in data set [2] was 53.5 °C.
In the case of GCGTCGGGAAACCGGTGC ((..(((....)))..)), the folding enthalpy in data set [1] is -21.2 kcal/mol. The Tm in data set [2] came to 48.7 °C.
As for GCGTCGGGACGC ((((....)))), the folding enthalpy in data set [1] is -20.2 kcal/mol. For the same sequence, in data set [2], the Tm turned out to be 66 °C.
Turning to GCGTCGGTACGC ((((....)))), in data set [1], the folding enthalpy is -19.3 kcal/mol. Also, in data set [2], the Tm turned out to be 52.8 °C.
The matching figures for GCGTCGTGACGC ((((....)))): -22.7 kcal/mol and 68.4 °C.
For the sequence GCGTCTAAACGC ((((....)))), the folding enthalpy in data set [1] was -23 kcal/mol. Besides, the Tm in data set [2] turned out to be 54.4 °C.
On the same counts, the results for GCGTCTCCACGC ((((....)))) are -21.4 kcal/mol and 52 °C.
On the same counts, the results for GCGTCTGAACGC ((((....)))) are -25.2 kcal/mol and 54 °C.
The matching figures for GCGTCTGGACGC ((((....)))): -34.1 kcal/mol and 59.8 °C.
For the sequence GCGTGAAGACGC ((((....)))), in data set [1], the folding enthalpy is -23 kcal/mol. Further, in data set [2], the Tm amounted to 58.3 °C.
Take GCGTGACCGAAAGGTCGC (((..(((....)))))): the folding enthalpy in data set [1] was -10.1 kcal/mol. In data set [2], the Tm came out at 51.6 °C.
In the case of GCGTGAGAAATCACGC ((((((....)))))), the folding enthalpy in data set [1] was -29.5 kcal/mol. In addition, the Tm in data set [2] amounted to 69 °C.
Regarding GCGTGAGCGAAAGCTCGC (((..(((....)))))), the folding enthalpy in data set [1] is -10.4 kcal/mol. Moreover, the Tm in data set [2] stood at 53 °C.
GCGTGAGGACGC ((((....)))): the folding enthalpy in data set [1] is -18.9 kcal/mol. Further, the Tm in data set [2] was 50.8 °C.
Take GCGTGAGTACGC ((((....)))): the folding enthalpy in data set [1] was -19.9 kcal/mol. Further, the Tm in data set [2] worked out at 52.5 °C.
On to GCGTGCAGACGC ((((....)))), for which the folding enthalpy in data set [1] was -20.4 kcal/mol. Further, the Tm in data set [2] stood at 62.5 °C.
For the sequence GCGTGCATACGC ((((....)))), the folding enthalpy in data set [1] is -24.6 kcal/mol. In data set [2], the Tm came to 68.7 °C.
The matching figures for GCGTGCGAAAGCACACGC ((((((....)))..))): -15 kcal/mol and 64.5 °C.
On the same counts, the results for GCGTGCGAAAGCACCGC ((((((....))).))) are -13.8 kcal/mol and 67.2 °C.
For the sequence GCGTGCGAAAGCATTCGC ((((((....)))..))), the folding enthalpy in data set [1] was -16.8 kcal/mol. For the same sequence, in data set [2], the Tm was 52.4 °C.
The matching figures for GCGTGCGGAAACACACGC (((((.(....).))))): -40.2 kcal/mol and 58.5 °C.
On the same counts, the results for GCGTGCGGACGC ((((....)))) are -15.6 kcal/mol and 54.7 °C.
The matching figures for GCGTGCTTACGC ((((....)))): -16.9 kcal/mol and 54.9 °C.
Take GCGTGGACGAAAGTCCGC (((..(((....)))))): the folding enthalpy in data set [1] was -11.3 kcal/mol. Besides, the Tm in data set [2] is 52.8 °C.
As for GCGTGGCCACGC ((((....)))), in data set [1], the folding enthalpy is -43.9 kcal/mol. Also, the Tm in data set [2] stood at 62.8 °C.
GCGTGGCGAAAGCCCTGC ((..(((....)))..)): in data set [1], the folding enthalpy was -18.3 kcal/mol. Further, in data set [2], the Tm amounted to 47.2 °C.
Consider GCGTGGCGAAAGCGAAGC ((.(.((....)).).)), for which, in data set [1], the folding enthalpy was -16.9 kcal/mol. Moreover, the Tm in data set [2] turned out to be 50.5 °C.
The matching figures for GCGTGGCGAAAGCGAGGC ((.(.((....)).).)): -16.8 kcal/mol and 51.1 °C.
GCGTGGCGAAAGCGTCGC (((..((....))..))): the folding enthalpy in data set [1] was -22.6 kcal/mol. Moreover, in data set [2], the Tm worked out at 58.7 °C.
The matching figures for GCGTGGCGAAAGCTATGC ((.(.((....)).).)): -31.4 kcal/mol and 52.5 °C.
The matching figures for GCGTGGGGAAACTCGCGC (((.(.(....).).))): -35.6 kcal/mol and 54 °C.
As for GCGTGGGGACGC ((((....)))), the folding enthalpy in data set [1] is -21.1 kcal/mol. In addition, the Tm in data set [2] was 52.6 °C.
In the case of GCGTGGTGACGC ((((....)))), the folding enthalpy in data set [1] was -17.3 kcal/mol. Moreover, the Tm in data set [2] was 55.1 °C.
On the same counts, the results for GCGTGTCTACGC ((((....)))) are -25.8 kcal/mol and 57.8 °C.
Take GCGTGTGCACGC ((((....)))): the folding enthalpy in data set [1] is -29.9 kcal/mol. The Tm in data set [2] stood at 57.2 °C.
The matching figures for GCGTGTGGAAACACATGC ((.((((....)))).)): -42 kcal/mol and 57.5 °C.
The matching figures for GCGTGTTCACGC ((((....)))): -29 kcal/mol and 59.5 °C.
As to GCGTTAAAACGC ((((....)))), in data set [1], the folding enthalpy is -21.4 kcal/mol. In addition, in data set [2], the Tm amounted to 50.3 °C.
The matching figures for GCGTTAAACGC ((((...)))): -19 kcal/mol and 50.9 °C.
The matching figures for GCGTTACTACGC ((((....)))): -26.7 kcal/mol and 54.8 °C.
GCGTTAGAAATAACGC ((((((....)))))): the folding enthalpy in data set [1] was -37.8 kcal/mol. In addition, the Tm in data set [2] came to 57.6 °C.
In the case of GCGTTAGAACGC ((((....)))), the folding enthalpy in data set [1] was -20.3 kcal/mol. Further, the Tm in data set [2] turned out to be 52.8 °C.
On the same counts, the results for GCGTTAGGAAACCAACGC (((((.(....).))))) are -44.9 kcal/mol and 49.8 °C.
On the same counts, the results for GCGTTAGGAAACTAACGC (((((((....))))))) are -50.9 kcal/mol and 65.8 °C.
Consider GCGTTCAAACGC ((((....)))), for which the folding enthalpy in data set [1] is -24.5 kcal/mol. Moreover, the Tm in data set [2] was found to be 53.1 °C.
With GCGTTCACACGC ((((....)))), the folding enthalpy in data set [1] was -22.6 kcal/mol. For the same sequence, the Tm in data set [2] worked out at 52.8 °C.
The matching figures for GCGTTCCACGC ((((...)))): -25.3 kcal/mol and 59.7 °C.
On the same counts, the results for GCGTTCGAAAGAAAACGC ((((((....)))..))) are -27.3 kcal/mol and 49 °C.
On the same counts, the results for GCGTTCGAAAGAAACCGC ((((((....)))..))) are -25.2 kcal/mol and 36.9 °C.
Take GCGTTCGAAAGAATGCGC ((((((....)))..))): the folding enthalpy in data set [1] was -28.8 kcal/mol. Besides, the Tm in data set [2] was determined as 57.3 °C.
For the sequence GCGTTGAACGC ((((...)))), the folding enthalpy in data set [1] was -18.2 kcal/mol. For the same sequence, the Tm in data set [2] stood at 54.1 °C.
The matching figures for GCGTTGAGACGC ((((....)))): -29.7 kcal/mol and 56.6 °C.
Consider GCGTTGCAACGC ((((....)))), for which the folding enthalpy in data set [1] was -33.5 kcal/mol. Also, in data set [2], the Tm was 59 °C.
As for GCGTTGCGAAAGCAGAGC ((..(((....)))..)), in data set [1], the folding enthalpy was -35.8 kcal/mol. In addition, the Tm in data set [2] was determined as 63.4 °C.
The matching figures for GCGTTGCGAAAGCCAGGC ((.(.((....)).).)): -16.9 kcal/mol and 40.3 °C.
On the same counts, the results for GCGTTGCGAAAGCCGCGC (((..((....))..))) are -21.9 kcal/mol and 63.3 °C.
As to GCGTTGCGAAAGCGCCGC (((..((....))..))), in data set [1], the folding enthalpy is -14.8 kcal/mol. In data set [2], the Tm amounted to 58.4 °C.
On the same counts, the results for GCGTTGCGAAAGCTAAGC ((.(.((....)).).)) are -26.9 kcal/mol and 59.2 °C.
On the same counts, the results for GCGTTGCGAAAGCTATGC ((.(.((....)).).)) are -23.7 kcal/mol and 48.6 °C.
With GCGTTGCGAAAGCTGCGC (((..((....))..))), the folding enthalpy in data set [1] was -36.3 kcal/mol. Besides, the Tm in data set [2] turned out to be 65.1 °C.
Regarding GCGTTGGGAAACCAGTGC ((..(((....)))..)), the folding enthalpy in data set [1] was -24.1 kcal/mol. For the same sequence, in data set [2], the Tm was determined as 36.5 °C.
On the same counts, the results for GCGTTGGGAAACCGATGC ((.(.((....)).).)) are -25.9 kcal/mol and 44 °C.
The matching figures for GCGTTGGGAAACTAACGC (((((.(....).))))): -47.8 kcal/mol and 55.5 °C.
As for GCGTTTACACGC ((((....)))), the folding enthalpy in data set [1] is -23.2 kcal/mol. Besides, in data set [2], the Tm amounted to 54.3 °C.
For GCGTTTAGACGC ((((....)))), the folding enthalpy in data set [1] is -27.3 kcal/mol. Besides, in data set [2], the Tm stood at 54 °C.
With GCGTTTGAACGC ((((....)))), the folding enthalpy in data set [1] is -20.3 kcal/mol. In addition, in data set [2], the Tm is 56.7 °C.
Regarding GCGTTTGCACGC ((((....)))), the folding enthalpy in data set [1] is -19.1 kcal/mol. Besides, the Tm in data set [2] turned out to be 54.3 °C.
Take GCGTTTGGAAACAAACAC (.(((((....))))).): the folding enthalpy in data set [1] was -12.8 kcal/mol. In addition, in data set [2], the Tm worked out at 40.6 °C.
In the case of GCGTTTGGAAACAAGTGC ((..(((....)))..)), the folding enthalpy in data set [1] is -15.8 kcal/mol. Also, the Tm in data set [2] was 31.4 °C.
GCGTTTTACGC ((((...)))): the folding enthalpy in data set [1] was -23 kcal/mol. Also, the Tm in data set [2] stood at 60.6 °C.
On the same counts, the results for GCGTTTTGACGC ((((....)))) are -25.2 kcal/mol and 55.2 °C.
The matching figures for GCTAAACCGAAAGGTAGC (((..(((....)))))): -26.1 kcal/mol and 44.5 °C.

The values above are taken from the array DNA melting data of Ke et al. (doi:10.1101/2024.01.08.574731).
